Measurements from different studies.
Each line is one published result; the experiments were not run side by side.
Target: Serine/threonine-protein kinase tousled-like 2 (TLK2, Homo sapiens, UniProt Q86UE8)

F[C@@H]1CCN(c2nccc(-c3cnn4ncccc34)n2)C1  remaining binding (binding; 1 µM): 100%
O=C(Nc1cccnn1)N1CCC(=Cc2cccc(Oc3ccc(C(F)(F)F)cn3)c2)CC1  remaining binding (cell-free assay, competition with immobilised ligand; 1 µM): 100%
C[C@@H]1CCN(c2nccc(-c3cnn4ncccc34)n2)C1  remaining binding (binding; 1 µM): 100%
O=C(N[C@H]1CCCCC/C=C\C2C[C@@]2(C(=O)O)NC(=O)[C@@H]2C[C@@H](Oc3ccncc3)CN2C1=O)OC1CCCC1 (stereo partly drawn)  remaining binding (cell-free assay, competition with immobilised ligand; 1 µM): 100%
CCN1CCN(Cc2ccc(C(=O)Nc3ccc(C)c(Oc4ccc5c(c4)CC(=O)N5)c3)cc2C(F)(F)F)CC1  remaining binding (binding, competition with immobilised ligand; 1 µM): 94%
O=C(NCCCN1CCOCC1)c1ccc(Nc2ncc(Cl)c(-c3ccc(Cl)s3)n2)cc1  remaining binding (binding, competition with immobilised ligand; 1 µM): 77%
CC1=C(C#N)[C@@H](c2ccc3[nH]nc(C)c3c2)C(C#N)=C(c2ccc(Cl)cc2)N1  remaining binding (cell-free assay, competition with immobilised ligand; 1 µM): 100%
c1cncc(-c2cccc(Nc3nccc(NC4CCCCC4)n3)c2)c1  remaining binding (binding, competition with immobilised ligand; 10 µM): 100%
COc1cnc(Nc2cccc(S(N)(=O)=O)c2)nc1N1CCN(c2ccccc2)C(=O)C1  remaining binding (binding, competition with immobilised ligand; 1 µM): 100%
O=C(NCC1CCOCC1)c1n[nH]cc1NC(=O)c1c(F)cccc1F  remaining binding (binding, competition with immobilised ligand; 1 µM): 100%
O=C(c1ccc(Nc2ncc(Cl)c(-c3cc4ccccc4s3)n2)cc1)N1CCC(N2CCCC2)CC1  remaining binding (binding, competition with immobilised ligand; 1 µM): 26%
O=C(N1CCS(=O)(=O)CC1)N1C[C@H](c2ccc(OC(F)(F)F)cc2)C[C@H](c2nc(C3CC3)no2)C1  remaining binding (cell-free assay, competition with immobilised ligand; 1 µM): 100%
N[C@H]1CCN(c2nccc(-c3cnn4ncccc34)n2)C1  remaining binding (binding; 1 µM): 100%
CNC(=O)Nc1ccc2c(c1)[C@@]1(CC2)OC(=O)N(CC(=O)N(Cc2ccc(F)cc2)[C@@H](C)C(F)(F)F)C1=O  remaining binding (cell-free assay, competition with immobilised ligand; 1 µM): 100%
FC(F)(F)Oc1cccc(-c2cnc3ccc(-c4ccncc4)nn23)c1  remaining binding (binding, competition with immobilised ligand; 5 µM): 93%
CN(CCCC(F)(F)F)c1nccc(-c2cnn3ncccc23)n1  remaining binding (binding; 1 µM): 100%
O=C(c1ccc(Nc2ncc(Cl)c(-c3ccc(Cl)s3)n2)cc1)N1CCC(N2CCCC2)CC1  remaining binding (binding, competition with immobilised ligand; 1 µM): 29%
CN(C)c1ncc(F)c(-c2cnn3ncccc23)n1  remaining binding (binding; 1 µM): 100%
CCS(=O)(=O)c1cc2cc(C[C@](O)(CC(C)(C)c3ccc(F)cc3C(N)=O)C(F)(F)F)[nH]c2cn1  remaining binding (cell-free assay, competition with immobilised ligand; 1 µM): 100%
Cc1cnn2ncc(-c3ccnc(N(C)C)n3)c2c1  remaining binding (binding; 1 µM): 100%
Nc1ncc2c(n1)-c1c([nH]c3ccc(C#CC4CC4)cc13)CCCC2  remaining binding (binding, competition with immobilised ligand; 1 µM): 100%
